Experimental data from ChEMBL document CHEMBL3108673, “Computation-guided discovery of influenza endonuclease inhibitors” (ACS Med Chem Lett, 2014).

How the values were obtained:
MDCK = assay: Cytotoxicity against MDCK cells after 48 hrs by methylene blue dye-based spectroscopy relative to control; type: cell-based, Canis lupus familiaris; conditions: dog
Procedure, shortened: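 MDCK cells. CC50 is the compound concentration that kills half of the cell population.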

[1] = Inhibition of influenza A virus H1N1 endonuclease N-terminal domain of PA-subunit expressed in Escherichia coli BL21(DE3) using FAM-AAT CGC AGG CAG CAC TC-TAM as substrate by FRET assay
Procedure, shortened: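 Recombinant PA_N construct from pH1N1 2009 influenza in a FRET read-out of endonuclease cleavage. Compounds were first screened at 200 μM, then run in dose-response to derive IC50.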

Influenza A virus = assay: Antiviral activity against Influenza A virus (A/Puerto Rico/8/1934(H1N1)) infected in MDCK cells assessed as inhibition of virus-induced cytopathic effect after 48 hrs by CellTitre-Glo assay; type: functional, organism-based
Procedure, shortened: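 MDCK cells infected with PR8 H1N1. IC50 is the compound concentration at which half of the infected cells survive. Only compounds with CC50 above 50 μM in MDCK cells were tested.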

[2] = Influenza A virus, A/Puerto Rico/8/1934(H1N1), MDCK, 48 h, read-out: IC50

SMILES | CC50 (MDCK; read-out: CC50) | IC50 [1] | IC50 (Influenza A virus; [2]) | IC50 (Influenza A virus; mdck) | CC50 (MDCK)
O=C(Cc1ccccc1)c1ccc(O)c(O)c1O | 18.1 µM | 1.5 µM |  |  | 
O=C(N/N=C\c1cccc(Cl)c1Cl)c1ccc(O)c(O)c1 | 6.8 µM | 0.7 µM |  |  | 
Cc1ccccc1/C=N\NC(=O)c1ccc(O)c(O)c1 | > 50 µM | 1.9 µM | > 50 µM |  | 
COc1ccccc1N1CCN(/N=C/c2ccc(O)c(O)c2)CC1 | 13 µM | 2 µM |  |  | 
C/C(=N/NC(=O)c1ccc(O)c(O)c1)c1ccc(C)cc1 | > 50 µM | 2.1 µM | > 50 µM |  | 
O=C(N/N=C\c1ccc(/C=N/NC(=O)c2ccc(O)c(O)c2)cc1)c1ccc(O)c(O)c1 |  | 23 µM |  | ND(Insoluble) | ND(Insoluble)
O=C1CC2(CCCCC2)Oc2c1ccc(O)c2O | > 100 µM | 8 µM | > 100 µM |  | 
CC(=O)N1CCC2(CC1)CC(=O)c1ccc(O)c(O)c1O2 | > 100 µM | 46 µM | > 100 µM |  | 
O=C(Cc1ccccc1Cl)c1ccc(O)c(O)c1O | > 50 µM | 5 µM | > 50 µM |  | 
Cc1ccccc1CC(=O)c1ccc(O)c(O)c1O | 21 µM | 11 µM |  |  | 
O=C(N/N=C\c1ccccc1Cl)c1cc(O)c(O)c(O)c1 | > 100 µM | 14 µM | 18 µM |  | 
COc1ccc(NC(=O)/C(O)=C/C(=O)c2ccc(C)cc2)cc1 | > 50 µM | 0.6 µM | > 50 µM |  | 
COc1ccc(NC(=O)/C(O)=C/C(=O)c2ccc(Cl)cc2)cc1 | > 100 µM | 0.74 µM | > 50 µM |  | 
O=C(/N=C1/C(=O)Nc2ccc(Br)cc21)/C(O)=C/C(=O)c1ccc(Cl)cc1 | > 50 µM | 23 µM |  |  | 
Cc1ccc(C(=O)/C=C(O)/C(O)=C/C(=O)c2ccc(C)cc2)cc1 | > 50 µM | 6 µM | 23 µM |  | 
O=C(/C=C(O)/C(O)=C/C(=O)c1ccc(Cl)cc1)c1ccc(Cl)cc1 | > 100 µM | 11.7 µM | > 50 µM |  | 
